# Reference: paper PMC8177101 (Chemical research in toxicology, 2020)
# Tests used:
# [1] = CellTiter Glo cytotoxicity; type: cell-based; settings: human
# Method in brief: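 Human HapMap lymphoblastoid lines grown in RPMI 1640 with 15% heat-inactivated FBS at 37 °C, 5% CO2, low passage (<10). Preliminary cytotoxicity dose-response to the test compound (a diepoxide) read by CellTiter Glo as cellular ATP level; IC50 taken from the dose-response curves.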
# [2] = test system: HapMap lymphoblastoid cell lines; experiment: Micronuclei; type: cell-based, human; settings: then 96 h in fresh media, averaged over all cell lines
# Method in brief: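 Ten GSTT1-negative and 8 GSTT1-positive lymphoblastoid lines were grown in RPMI 1640 with 15% heat-inactivated FBS at 37 °C, 5% CO2, passage <10. Cells were seeded at 0.5 million per 4 ml and rested 24 h. They were exposed to 0, 5 or 10 μM test compound for 6 h in triplicate, pelleted, then held 96 h in fresh medium. Micronuclei were scored with the Litron kit by flow cytometry.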
# [3] = test system: HapMap lymphoblastoid cell lines; experiment: Apoptosis, Annexin V / PI flow cytometry; type: cell-based, human; settings: 0, 5 or 10 μM DEB, 24 h, 18 cell lines; Anova p < 0.001
# [4] = ref [10], [11]; cited from earlier work
compound,measurement,setting,value
"C1OC1C1CO1 (centres unmarked) [DEB, 1,2,3,4-diepoxybutane]",IC50,[1],2 to 6 µM
same,fold increase of mean percent of MN positive cells,[2]; 5 μM DEB 6 h,1.8 fold
same,fold increase of mean percent of MN positive cells,[2]; 10 μM DEB 6 h,2.4 fold
same,percentage of Annexin V-labeled cells,[3],increase in the percentage of Annexin V-labeled cells
same,mutagenic potency as compared to BD-derived monoepoxides,[4],up to 200 fold
